Experimental data taken from PubChem BioAssay AID602285 (Broad Institute, 2012).

Biological target: Scavenger receptor class B member 1 (Mus musculus) (UniProt Q61009)
Test: SR-BI mediated DiI-HDL lipid uptake blockers – ldlA[mSR-BI] CHO cells, fluorescence plate reader, dry powder, set 8, dose response (AID 602285)
Details: 3 h
Outline: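 Reagent: DiI-labelled HDL, 10 µg protein/mL / System: ldlA[mSR-BI] cells, LDL receptor-deficient CHO line overexpressing murine SR-BI / Times: overnight cell plating, then 3 h compound and DiI-HDL exposure at 37 °C / Dosing: pin-transferred compounds, dose series / Detection: Washed-cell DiI fluorescence, ex 550/em 595 nm / Buffer or medium: Ham's F12, fatty acid-free BSA, HEPES pH 7.4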

Sequence of Scavenger receptor class B member 1 (Mus musculus) (Q61009 whole entry, looked up): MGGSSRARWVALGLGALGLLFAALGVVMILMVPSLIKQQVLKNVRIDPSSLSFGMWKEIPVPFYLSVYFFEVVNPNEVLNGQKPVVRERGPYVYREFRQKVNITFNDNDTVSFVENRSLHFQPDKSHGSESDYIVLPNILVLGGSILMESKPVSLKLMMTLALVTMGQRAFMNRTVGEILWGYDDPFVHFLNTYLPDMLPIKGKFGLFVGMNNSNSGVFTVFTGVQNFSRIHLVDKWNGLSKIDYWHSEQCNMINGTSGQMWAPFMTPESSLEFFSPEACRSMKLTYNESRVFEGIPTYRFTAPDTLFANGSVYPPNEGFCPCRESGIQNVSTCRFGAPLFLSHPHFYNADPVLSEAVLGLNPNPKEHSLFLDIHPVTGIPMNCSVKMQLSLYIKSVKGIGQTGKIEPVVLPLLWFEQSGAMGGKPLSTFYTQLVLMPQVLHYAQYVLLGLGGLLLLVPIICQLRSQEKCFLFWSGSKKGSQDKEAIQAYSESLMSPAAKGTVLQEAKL

AC50: 563 nM
SMILES: C[C@@H]1CN([C@H](C)CO)C(=O)c2cc(NC(=O)CCCCCC(=O)Nc3ccccc3N)ccc2O[C@H]1CN(C)S(=O)(=O)c1ccc(Cl)cc1
